Compound activity: PubChem BioAssay, several laboratories
FLuc stim CS: affects firefly luciferase, flagging false hits in luciferase stimulation screens | P08659 | ATPlite luciferase biochemical, luminescence, 10 min; 0 = ATP-free wells, 1 = DMSO control | activation factor at 10 µM | 200,000 tested, under 10 active | AID 1027;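 active = luciferase activation factor, scaled between plate controls, of at least 2 with compound at 10 µM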
Target sequence (P08659 whole entry, looked up): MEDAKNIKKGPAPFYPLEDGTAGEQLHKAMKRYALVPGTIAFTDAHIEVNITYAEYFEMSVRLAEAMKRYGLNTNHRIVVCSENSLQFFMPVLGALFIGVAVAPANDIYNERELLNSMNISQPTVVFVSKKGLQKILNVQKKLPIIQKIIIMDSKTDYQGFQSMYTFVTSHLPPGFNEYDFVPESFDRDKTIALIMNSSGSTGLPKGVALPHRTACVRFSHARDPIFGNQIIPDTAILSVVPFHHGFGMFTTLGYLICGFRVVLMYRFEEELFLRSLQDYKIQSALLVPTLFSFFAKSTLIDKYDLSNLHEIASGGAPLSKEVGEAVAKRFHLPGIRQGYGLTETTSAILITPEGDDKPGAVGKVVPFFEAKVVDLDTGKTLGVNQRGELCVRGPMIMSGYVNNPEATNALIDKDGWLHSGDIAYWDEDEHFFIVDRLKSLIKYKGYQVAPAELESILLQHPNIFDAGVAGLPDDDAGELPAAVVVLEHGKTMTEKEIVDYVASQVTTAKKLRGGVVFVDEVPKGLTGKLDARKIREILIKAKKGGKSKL
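System: cell-free luciferase reagent; medium: PBS as buffer for the ATP substrate; doses: test compounds dosed from 2 mM stocks in 100% DMSO; incubation: 10 min, room temperature; measured by: luminescence from luciferase reaction; read-out: luciferase activation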
STAT3 inh-1: reduces IL-6 driven STAT3 reporter signal; 190,000 tested, 0.89% active; U3A cells, IL-6 STAT3-luciferase reporter, luminescence; host cell line lacks STAT1; inhibition, % at 5.5 µM; AID 862;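 active = inhibition above the mean inhibition across all screened compounds plus 3 SD, cut at about 44% in these data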;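 note: 0% = DMSO only wells and 100% = 100 µM nifuroxazide control wells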
STAT3 activator: increases IL-6 driven STAT3 reporter signal | 190,000 tested, 0.91% active | activation (% of control), % at 5.6 µM | AID 871 | U3A cells, IL-6 STAT3-luciferase reporter, luminescence; 100% = signal with IL-6 EC80 alone;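 active = activation above the screen-wide mean of compound activation plus 3 SD, cut at about 130% in these data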;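 note: 0% = background luminescence of wells with medium and substrate only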
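Material: STAT1-lacking human U3A cells, STAT3 luciferase reporter | Benchmarks: IL-6-only wells as 100% reference | Probe or stimulus: IL-6 (33 ng/mL) | Timing: Compound 1 h, then IL-6 6 h at 37 °C | Detection: Luminescence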
STAT1 inh: STAT1 signaling inhibition | inhibition, % at 5.5 µM | 200,000 tested, 0.35% active | NIH 3T3 STAT1-luciferase reporter, IFN-gamma, luminescence;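 active = inhibition above a set limit, the mean inhibition across all tested compounds plus 3 SD, cut at about 34% in these data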;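 note: 0% = IFN-gamma with DMSO and 100% = IFN-gamma with 300 µM nifuroxazide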
STAT1 activator: increases IFN-gamma driven STAT1 reporter signal; NIH 3T3 STAT1-luciferase reporter, luminescence; 100% = IFN-gamma alone, no compound; activation (% of control), % at 5.5 µM; 200,000 tested, 2.6% active; AID 932;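 active = activation above the screen-wide mean activation plus 3 SD, cut at about 130% in these data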;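 note: raw ratio to IFN-gamma control signal so 100% means no change and 0% no light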
FLuc inhib CS: Photinus pyralis luciferase inhibition counter-screen. P08659. ATPLite firefly luciferase biochemical luminescence, 10 min. inhibition, % at 10 µM. 200,000 tested, 1.5% active;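 active = inhibition above about 50% when tested at 10 µM, limit read from the data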
STAT3 inh-2: STAT3 inhibition, confirmation assay; shares compounds with STAT3 inh-1; U3A cells, IL-6 STAT3 luciferase reporter, luminescence; cell line lacks STAT1; inhibition, % at 5.7 µM; 1,200 tested, 45% active; AID 1265;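 active = inhibition above the hit cutoff computed for the primary STAT3 screen, cut at about 44% in these data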;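 note: 0% = IL-6 plus DMSO and 100% = IL-6 plus nifuroxazide control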
NFkB inh 2: NF-kappaB inhibition in STAT3 inhibitor counter-screen; shares compounds with STAT3 inh-1; HEK293T NF-kB luciferase reporter, TNF-alpha induced; inhibition, % at 5.7 µM; 1,200 tested, 36% active; AID 1308;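 active = inhibition above the mean of solvent-only control wells plus 3 SD, cutoff set per campaign, cut at about 13% in these data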;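 note: 0% = TNF-alpha with DMSO and 100% = TNF-alpha with MG high control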
STAT1 inh STAT3c: counter-screen for STAT3 inhibitors: STAT1 inhibition; NIH 3T3 STAT1-luciferase reporter, IFN-gamma induced, luminescence; inhibition, % at 5.7 µM; 1,200 tested, 27% active; shares compounds with STAT3 inh-1;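 active = inhibition above the mean plus 3 SD of solvent-only control wells, limit set per screening run, cut at about 16% in these data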;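 note: 0% = DMSO with IFN-gamma and 100% = nifuroxazide control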
* hit, by the source's call; x = no result shown. A selection: hits, their analogues and other compounds. The true share with any hit is near 4.9%.

SMILES	FLuc stim CS	STAT3 inh-1	STAT3 activator	STAT1 inh	STAT1 activator	FLuc inhib CS	STAT3 inh-2	NFkB inh 2	STAT1 inh STAT3c
O=C(Nc1ccc2c(c1)OCCO2)Nc1ccc2c(c1)OCO2	0.1	54.2*	57.5	30.2	71.8	93.2*	4.4	-17.4	-95.4
COc1ccc2c(c1OC)C(=O)N(c1cccc(C)c1)C2=O	0.8	17.8	88.8	-39.5	136.2*	19.0	x	x	x
O=C(Oc1ccc(N2C(=O)CCC2=O)cc1)c1ccccc1Cl	0.8	-0.3	104.4	2.9	97.4	15.7	x	x	x
CN1CCN(NC(=O)CC(C)(C)C)CC1	1	10.6	95.1	-1.4	98.6	-1.3	x	x	x
CCc1nc2ccccc2[nH]1	1	0.0	101.3	-1.3	101.2	-1.3	x	x	x
COc1cc2c(cc1OC)C1=NC(=O)CN1C(SCc1ccccc1C)=N2	1	47.1*	64.1	12.0	89.3	-1.3	43.0	19.5*	8.8
COc1ccc(-c2cnnc(N/N=C/c3ccc(-c4ccc([N+](=O)[O-])cc4)o3)n2)cc1	1	-2.2	103.0	-2.3	100.8	-2.5	x	x	x
CCCCCCn1ccc(=N)cc1	1	70.1*	45.2	21.0	81.3	-1.4	56.0*	17.6*	15.7
S=C(NCC1CCCO1)Nc1ccccc1 (stereo not given)	1	-1.5	101.8	-7.5	107.7	-3.9	x	x	x
O=C(Nc1ccc(N2CCCCC2)cc1)c1ccccc1	0.1	66.5*	48.6	5.3	95.2	87.8*	18.7	-16.5	-86.8
O=C1C(c2ccnc3ccccc23)=C(O)c2ccccc21	0.1	47.5*	62.6	7.0	93.6	90.5*	8.7	38.0*	-30.0
Cc1nc2ccc(-c3nc4cc(N)ccc4o3)cc2[nH]1	0.2	54.6*	55.0	-18.0	116.4	78.5*	15.1	-13.8	-63.1
Cc1cc(CSc2ccccc2)ccc1NC(=O)c1ccc(CN2CCOCC2)cc1	1	73.2*	39.9	8.5	91.6	0.9	78.8*	30.4*	17.4*
O=C(/C=C/c1cccs1)Nc1nc(-c2ccccc2)cs1	1	26.8	82.9	-23.0	114.1	3.7	x	x	x
O=C(Nc1ccc(N2CCN(C(=O)c3ccc(Cl)cc3)CC2)cc1)c1cc2ccccc2o1	1.1	70.1*	43.3	10.4	90.3	-9.0	64.8*	18.9*	7.1
CC(C)C(=O)Nc1ccc(S(=O)(=O)Nc2nccc(/C=C/c3ccccc3)n2)cc1	1.1	5.9	97.4	8.4	92.6	-5.6	x	x	x
COc1ccc(NC(=O)c2cn(-c3ccccc3)nc2-c2cc3ccccc3o2)cc1	1	30.0	82.7	-8.2	107.4	-2.0	x	x	x
COc1ccccc1-n1c(=S)[nH]c2c(sc(=S)n2-c2ccccc2C)c1=O	1.1	29.2	82.4	5.0	94.7	-5.1	x	x	x
COc1ccc(OC)c(Nc2ncnc3c2cnn3-c2ccccc2)c1	1	12.3	92.8	-9.0	107.2	-3.0	x	x	x
COc1ccc(OC)c(NC(=O)/C=C/c2ccccc2[N+](=O)[O-])c1	1	4.1	98.4	1.6	98.6	2.3	x	x	x
Cc1cccc(NC(=O)c2ccc(S(=O)(=O)N(C)C)cc2)n1	1	-3.3	104.4	-9.1	108.4	3.8	x	x	x
Cc1ccn2cc(-c3cc4ccccc4oc3=O)nc2c1	0.6	74.8*	37.8	26.0	74.4	42.2	43.8*	26.7*	-50.8
COc1ccc(C(=O)Nc2ccc(C3(C#N)CCCC3)cc2)cc1	0.8	17.1	87.3	-15.3	112.3	18.6	x	x	x
